Calls of active or inactive are those of the source. No cut-off for these calls is given here.

What all share (assay type): cell-based
Data set [1] deals with Potassium voltage-gated channel subfamily KQT member 2 (Rattus norvegicus) (UniProt O88943). As to the kind of experiment: Activity at rat homomeric KCNQ2 expressed in CHOK1 cells assessed as effect on current amplitude up to 30 uM at -10 mV by whole cell patch clamp assay. The method, boiled down:
(§1)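 CHO-K1 cells expressing homomeric KCNQ2, recorded by whole-cell voltage clamp. Holding potential −80 mV with step depolarizations; current amplitude at −10 mV compared before and after compound across 1–30 μM, reported as percent change in current.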
A general note: Patch clamp records ionic current or voltage across a cell membrane.

Data set [2] addresses T1, Potassium voltage-gated channel subfamily KQT member 5 (Homo sapiens, UniProt Q9NR82). Put plainly: Activity at human KCNQ5 expressed in CHOK1 cells assessed as ratio of amplitude of outward current in presence of test compound to amplitude of outward current in absence of test compound at 10 uM at -10 mV by whole cell patch clamp assay. The method, boiled down:
(§2)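 CHO-K1 cells expressing the channel, whole-cell voltage clamp, compound at 10 μM. Read-out is the outward current ratio I/I0 with and without compound, taken at −10 mV. I/I0 > 1 counts as activation and < 1 as inhibition. More than four cells per compound.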

In data set [3] the target is Potassium voltage-gated channel subfamily KQT member 2 (Rattus norvegicus) (UniProt O88943). Put plainly: Activity at rat KCNQ2 expressed in CHOK1 cells assessed as ratio of amplitude of outward current in presence of test compound to amplitude of outward current in absence of test compound at 10 uM at +60 mV by whole cell patch clamp assay. The method, boiled down:
(§3)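 CHO-K1 cells individually transfected with a single KCNQ subtype; whole-cell voltage clamp. Held at −80 mV, stepped from −90 to +60 mV in 10 mV increments (1500 ms), then to −120 mV for 500 ms. Outward current at −10 or +60 mV measured before (I0) and after (I) 10 μM compound; I/I0 >1 counts as activation. More than four cells per compound.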

The target in data set [4] is T2, Potassium voltage-gated channel subfamily KQT member 1 (Homo sapiens, UniProt P51787).
T2 sequence (P51787 whole entry): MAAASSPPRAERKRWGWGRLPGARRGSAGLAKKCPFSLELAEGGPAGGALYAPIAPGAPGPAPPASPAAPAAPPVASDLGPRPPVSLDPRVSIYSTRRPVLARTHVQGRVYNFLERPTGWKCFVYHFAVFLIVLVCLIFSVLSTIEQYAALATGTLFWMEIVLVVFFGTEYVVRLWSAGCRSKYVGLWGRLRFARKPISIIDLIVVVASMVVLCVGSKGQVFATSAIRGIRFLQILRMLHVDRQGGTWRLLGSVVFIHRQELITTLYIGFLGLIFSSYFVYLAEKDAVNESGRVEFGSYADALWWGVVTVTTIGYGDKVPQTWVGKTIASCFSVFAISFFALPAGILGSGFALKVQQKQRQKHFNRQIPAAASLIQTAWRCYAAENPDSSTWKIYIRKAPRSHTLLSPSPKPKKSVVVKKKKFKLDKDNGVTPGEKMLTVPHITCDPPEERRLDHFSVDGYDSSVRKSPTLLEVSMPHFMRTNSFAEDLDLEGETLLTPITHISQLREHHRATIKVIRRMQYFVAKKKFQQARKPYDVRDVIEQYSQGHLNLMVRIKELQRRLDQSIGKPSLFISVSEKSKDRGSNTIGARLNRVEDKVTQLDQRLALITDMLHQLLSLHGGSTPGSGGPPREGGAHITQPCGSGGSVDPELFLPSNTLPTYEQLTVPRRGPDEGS
As to the kind of experiment: Activity at human KCNQ1 expressed in CHOK1 cells assessed as ratio of amplitude of outward current in presence of test compound to amplitude of outward current in absence of test compound at 10 uM at +60 mV by whole cell patch clamp assay. A digest of the protocol: as §3

Data set [5] concerns the target Potassium voltage-gated channel subfamily KQT member 2 (Rattus norvegicus, UniProt O88943). As to the kind of experiment: Activation of rat homomeric KCNQ2 expressed in CHOK1 cells increase in current amplitude at 30 uM at -10 mV by whole cell patch clamp assay relative to control. The method, boiled down: as §1
For data set [6], the target named is Potassium voltage-gated channel subfamily KQT member 2 (Rattus norvegicus) (UniProt O88943). As to the kind of experiment: Activity at rat KCNQ2 expressed in CHOK1 cells assessed as ratio of amplitude of outward current in presence of test compound to amplitude of outward current in absence of test compound at 10 uM at -10 mV by whole cell patch clamp assay. The method, boiled down: as §2

Data set [7] addresses T2, Potassium voltage-gated channel subfamily KQT member 1. Put plainly: Activity at human KCNQ1 expressed in CHOK1 cells assessed as ratio of amplitude of outward current in presence of test compound to amplitude of outward current in absence of test compound at 10 uM at -10 mV by whole cell patch clamp assay. A digest of the protocol:
as §3

Data set [8] concerns the target T1, Potassium voltage-gated channel subfamily KQT member 5. As to the kind of experiment: Activity at human KCNQ5 expressed in CHOK1 cells assessed as ratio of amplitude of outward current in presence of test compound to amplitude of outward current in absence of test compound at 10 uM at +60 mV by whole cell patch clamp assay. A digest of the protocol: as §3
Data set [9] has as its target Potassium voltage-gated channel subfamily KQT member 2 (Rattus norvegicus) (UniProt O88943). Put plainly: Effect on voltage-dependent activation of rat KCNQ2 expressed in CHOK1 cells assessed as negative shift in current activation curve at 10 uM by whole cell patch clamp assay.
Data set [10] concerns the target T3, Potassium voltage-gated channel subfamily KQT member 4 (Homo sapiens) (UniProt P56696).
T3 sequence (whole entry): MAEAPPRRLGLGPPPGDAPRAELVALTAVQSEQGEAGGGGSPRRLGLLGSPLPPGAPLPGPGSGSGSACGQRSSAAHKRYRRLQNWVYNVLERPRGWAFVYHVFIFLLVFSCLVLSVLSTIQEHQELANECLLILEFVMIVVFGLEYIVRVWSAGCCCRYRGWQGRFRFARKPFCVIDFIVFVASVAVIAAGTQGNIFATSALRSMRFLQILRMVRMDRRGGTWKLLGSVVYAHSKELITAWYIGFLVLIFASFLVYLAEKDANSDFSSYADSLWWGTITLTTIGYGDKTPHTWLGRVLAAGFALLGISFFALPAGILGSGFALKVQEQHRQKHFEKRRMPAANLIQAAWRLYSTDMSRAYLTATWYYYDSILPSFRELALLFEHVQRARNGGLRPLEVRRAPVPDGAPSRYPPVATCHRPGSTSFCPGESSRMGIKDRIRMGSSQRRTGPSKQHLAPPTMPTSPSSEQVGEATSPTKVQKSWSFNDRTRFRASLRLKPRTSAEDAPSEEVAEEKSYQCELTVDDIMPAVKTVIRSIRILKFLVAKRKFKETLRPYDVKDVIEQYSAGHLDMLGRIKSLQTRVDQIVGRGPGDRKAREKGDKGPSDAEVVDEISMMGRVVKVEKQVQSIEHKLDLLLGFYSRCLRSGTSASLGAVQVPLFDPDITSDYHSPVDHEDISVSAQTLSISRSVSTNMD
As to the kind of experiment: Activity at human KCNQ4 expressed in CHOK1 cells assessed as ratio of amplitude of outward current in presence of test compound to amplitude of outward current in absence of test compound at 10 uM at -10 mV by whole cell patch clamp assay. A digest of the protocol:
as §2

Sequence of Potassium voltage-gated channel subfamily KQT member 2 (Rattus norvegicus) (O88943 whole entry): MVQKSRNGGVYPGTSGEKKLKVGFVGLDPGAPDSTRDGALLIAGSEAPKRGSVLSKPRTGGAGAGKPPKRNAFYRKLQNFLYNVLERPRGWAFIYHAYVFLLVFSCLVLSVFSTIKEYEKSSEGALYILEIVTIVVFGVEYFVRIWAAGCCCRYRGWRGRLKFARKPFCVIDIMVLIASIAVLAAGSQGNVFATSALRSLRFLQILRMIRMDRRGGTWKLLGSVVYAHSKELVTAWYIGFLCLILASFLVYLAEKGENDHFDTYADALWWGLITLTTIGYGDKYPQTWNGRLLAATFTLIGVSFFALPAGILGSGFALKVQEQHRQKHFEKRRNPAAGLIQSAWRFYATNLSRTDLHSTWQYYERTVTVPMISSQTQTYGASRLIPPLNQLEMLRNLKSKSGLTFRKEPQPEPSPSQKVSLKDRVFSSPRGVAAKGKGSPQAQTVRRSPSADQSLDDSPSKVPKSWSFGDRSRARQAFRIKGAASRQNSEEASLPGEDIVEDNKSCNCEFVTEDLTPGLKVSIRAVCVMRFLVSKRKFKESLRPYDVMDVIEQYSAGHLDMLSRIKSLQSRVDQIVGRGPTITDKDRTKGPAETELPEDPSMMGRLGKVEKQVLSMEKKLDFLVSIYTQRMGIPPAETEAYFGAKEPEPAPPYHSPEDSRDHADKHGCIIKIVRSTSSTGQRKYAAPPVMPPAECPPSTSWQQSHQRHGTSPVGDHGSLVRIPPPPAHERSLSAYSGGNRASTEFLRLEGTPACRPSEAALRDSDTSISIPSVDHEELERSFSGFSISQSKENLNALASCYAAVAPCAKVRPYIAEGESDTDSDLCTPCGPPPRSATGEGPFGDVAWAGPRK
T1 sequence (Q9NR82 whole entry): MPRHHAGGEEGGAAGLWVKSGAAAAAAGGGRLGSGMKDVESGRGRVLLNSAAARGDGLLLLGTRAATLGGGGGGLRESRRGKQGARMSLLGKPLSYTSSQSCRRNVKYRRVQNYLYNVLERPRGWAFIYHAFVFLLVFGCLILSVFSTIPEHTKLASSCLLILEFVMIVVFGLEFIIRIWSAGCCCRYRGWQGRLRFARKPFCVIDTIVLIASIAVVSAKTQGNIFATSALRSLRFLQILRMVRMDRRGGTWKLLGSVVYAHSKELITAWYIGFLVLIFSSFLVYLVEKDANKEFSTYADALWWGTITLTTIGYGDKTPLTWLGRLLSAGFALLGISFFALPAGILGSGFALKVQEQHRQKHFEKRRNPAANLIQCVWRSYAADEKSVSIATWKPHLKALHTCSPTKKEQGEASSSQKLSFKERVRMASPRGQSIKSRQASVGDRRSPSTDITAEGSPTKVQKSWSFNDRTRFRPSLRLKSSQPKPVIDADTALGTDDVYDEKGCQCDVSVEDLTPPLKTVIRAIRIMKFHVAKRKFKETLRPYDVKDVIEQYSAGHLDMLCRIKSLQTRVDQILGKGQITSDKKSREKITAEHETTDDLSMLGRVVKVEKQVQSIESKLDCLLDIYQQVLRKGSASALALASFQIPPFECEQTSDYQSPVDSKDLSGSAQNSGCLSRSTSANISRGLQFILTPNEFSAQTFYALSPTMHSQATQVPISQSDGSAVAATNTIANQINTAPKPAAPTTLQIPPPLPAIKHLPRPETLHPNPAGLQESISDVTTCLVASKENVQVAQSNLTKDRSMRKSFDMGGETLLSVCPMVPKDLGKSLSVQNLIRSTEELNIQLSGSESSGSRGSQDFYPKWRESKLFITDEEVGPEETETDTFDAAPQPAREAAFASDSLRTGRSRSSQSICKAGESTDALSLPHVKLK
Sequence of Potassium voltage-gated channel subfamily KQT member 2 (O88943 whole entry): as the sequence (O88943 whole entry) above

On to `C#CCN(Cc1ccc(F)cc1)c1ccc(NC(=O)OCC)c(NC(=O)OCC)c1`, for which the result in [1] and in data set [9] was inactive. Moreover, the Ratio was determined as 3.2 in [2]; 0.8 in data set [3]; 1 in [4]; 0.94 in data set [6]; 1 in [7]; 4.8 in data set [8]. Besides, the Ratio in data set [10] was 5.68. The Activity in [5] worked out at 2%.

The values above are taken from ChEMBL document CHEMBL4382285, “Discovery of Novel Retigabine Derivatives as Potent KCNQ4 and KCNQ5 Channel Agonists with Improved Specificity” (ACS Med Chem Lett, 2019).
